# Source: PubChem BioAssay (The Scripps Research Institute Molecular Screening Center)
# TAAR1 agonist: human TAAR1 agonism. activation, % at 3 µM. CHO RD-HGA16 TAAR1, Fluo-8 calcium fluorescence; vehicle wells 0%, saturating PEA agonist 100%. hit rate 0.99% among 360,000. AID 624467. Q96RJ0;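 active = activation above the mean activation of all test compounds in the run plus 3 SD, cut at about 38% in these data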
#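 Repeats: no replicates (n 1) | Material: CHO-derived RD-HGA16 cells with stable Gα16 and human TAAR1 | Technique: Kinetic Fluo-8 calcium fluorescence | Schedule: 17-24 h seeding, 75 min 37 °C dye, 30 min RT | Evaluation: % activation from peak over basal fluorescence ratio, DMSO-to-PEA scaled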
# CHO parental Ca: counter-screen for OX1R antagonists: effect in parental CHO cells; hit rate 0.63% among 330,000; AID 463079; inhibition, % at 5.6 µM; parental CHO-K1, ATP-induced calcium, Fluo-8 fluorescence;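 active = inhibition above that plate's mean sample inhibition plus 3 SD, cut at about 26% in these data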;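 also: 0% = ATP-challenged DMSO wells and 100% = DMSO wells without ATP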
#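 Assay system – parental CHO cells · Reagent – ATP stimulus · Detection – intracellular calcium via Fluo-8 no-wash fluorescent dye · Evaluation – percent inhibition of ATP-evoked calcium rise, normalized to controls · Controls – ATP wells versus no-ATP DMSO wells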
# OX1R antag-1: human HCRTR1 antagonism; CHO/OX1R cells, Fluo-8 calcium fluorescence, orexin A; inhibition, % at 5 µM; hit rate 0.43% among 330,000; AID 434989;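 active = inhibition above its plate's threshold, mean inhibition of all tested compounds on the plate plus 3 SD, cut at about 37% in these data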;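 also: 0% = orexin A challenge wells and 100% = SB-334867-A antagonist wells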
# TAAR1 antagonist: human TAAR1 antagonism. hit rate 1.5% among 360,000. Q96RJ0. AID 624466. CHO RD-HGA16 TAAR1, Fluo-8 calcium fluorescence, antagonist. inhibition, % at 3 µM;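 active = inhibition above a per-plate cutoff, the mean inhibition of test compounds on that plate plus 3 SD, cut at about 49% in these data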;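 also: 0% = DMSO plus EC80 beta-PEA response and 100% = DMSO alone without agonist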
#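 Assay system: CHO-derived RD-HGA16 cells stably expressing human TAAR1 plus Gα16. Timing: 140 s kinetic read after compound, 140 s after agonist. Technique: kinetic Fluo-8 calcium fluorescence measurement. Measure: % inhibition of agonist calcium response.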
# OX1R antag-2: blocks the human orexin 1 receptor; OX1R-expressing cells, FRET antagonist read-out; inhibition, % at 6.6 µM; hit rate 1.8% among 330,000; in the data active = inhibition mostly above about 38%, no sharp cut-off; inactive = mostly below about 40%;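 also: 0% = agonist challenge alone and 100% = reference antagonist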
# GPR7 antagonist: antagonists of human GPR7 (neuropeptides B/W receptor 1) | hit rate 1.1% among 290,000 | inhibition, % at 4.4 µM | GPR7-expressing cells, fluorescence antagonist assay | P48145; in the data active = inhibition above about 16%, passing the limit was not always enough;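 also: cells stimulated with the agonist NPW; 0% = agonist with vehicle and 100% = vehicle without agonist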
# Target sequence (P48145 whole entry, looked up): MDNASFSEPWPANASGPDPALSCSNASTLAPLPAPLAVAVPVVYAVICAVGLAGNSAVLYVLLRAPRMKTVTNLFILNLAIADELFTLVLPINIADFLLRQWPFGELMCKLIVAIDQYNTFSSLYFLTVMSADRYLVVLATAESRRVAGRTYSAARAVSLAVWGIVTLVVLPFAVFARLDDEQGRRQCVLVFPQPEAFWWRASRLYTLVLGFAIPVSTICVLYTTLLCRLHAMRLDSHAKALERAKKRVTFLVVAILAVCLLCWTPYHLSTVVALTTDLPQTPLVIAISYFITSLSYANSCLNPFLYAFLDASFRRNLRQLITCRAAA
# GPR7 antag conf: human GPR7 antagonism, confirmation assay; hit rate 52% among 2,400; shares compounds with GPR7 antagonist; GPR7-expressing cells, calcium fluorescence antagonist mode; inhibition, % at 4.4 µM; in the data active = inhibition above about 24%;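 also: stimulated with the GPR7 agonist NPW; 0% = agonist plus vehicle and 100% = vehicle alone without agonist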
# MCHR1 antag: MCHR1 (human) antagonism in GPR7 counter-screen | hit rate 62% among 2,400 | inhibition, % at 4.4 µM | shares compounds with GPR7 antagonist | MCHR1-expressing cells, fluorescence antagonist assay | AID 2148; in the data active = inhibition above about 22%;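 also: 0% = vehicle with agonist and 100% = vehicle without agonist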
# * = called active by the depositor; · = no result shown. An excerpt weighted towards active compounds, which were near 4.6% of everything screened.
SMILES,TAAR1 agonist,CHO parental Ca,OX1R antag-1,TAAR1 antagonist,OX1R antag-2,GPR7 antagonist,GPR7 antag conf,MCHR1 antag
CCOc1ccc(S(=O)(=O)Nc2cc(OC)ccc2OC)cc1,6.4,7.8,-10.7,-14.4,5.9,22.9*,18.0,33.9*
CCN1CCN(CC(=O)Nc2ccc(Cl)c(Cl)c2)C(=O)C1=O,10.2,8.2,-4.4,3.8,13.1,2.8,·,·
CCOc1ccc(NC(=S)N2CCC(NC(=O)C3CCCCC3)CC2)cc1,10.8,3.3,-6.5,-23.8,13.5,27.8*,-7.8,2.7
COC(=O)C1=C(C)N(Cc2ccccc2)C(=NCc2ccc(OC)cc2)N[C@H]1c1cccc(F)c1,30.5,24.3,28.4,25.3,5.8,43.6*,50.7*,41.0*
CN(C)c1ccc(/C=C(\C#N)c2ccccn2)cc1,1.8,-10.3,-17.6,12.0,24.0,30.0*,8.8,47.2*
O=C(NC1CCCC1)C(c1ccccc1)N(Cc1ccc(F)cc1)C(=O)c1csnn1 (stereo not drawn),-4.0,-29.8,-29.1,14.3,20.3,4.8,·,·
CN(C)S(=O)(=O)c1cccc(C(=O)NCC2CCCCC2)c1,0.0,-10.5,-25.6,-5.7,6.2,1.6,·,·
CN(C(=O)COC(=O)c1cc([N+](=O)[O-])ccc1N1CCOCC1)C1CCCCC1,2.3,·,·,3.5,·,·,·,·
COc1ccc(Cn2nnnc2CN2CCC(c3nc4ccccc4s3)CC2)cc1,20.9,-4.3,-3.9,42.7,13.5,29.4*,35.5*,63.9*
OC(CNCc1ccco1)Cn1c2ccccc2c2ccccc21 (stereo not drawn),20.1,10.0,3.5,-11.0,9.9,21.2*,18.6,14.4
O=C(OC1CCN(c2ccc([N+](=O)[O-])cc2)CC1)c1ccccc1,5.0,3.0,-4.7,13.8,26.3,29.4*,47.3*,68.2*
CCOCCCN(Cc1ccco1)C(=O)c1cc2c(=O)[nH]c3ccc(C)cc3c2s1,1.2,-8.3,-44.6,-10.7,18.6,-4.2,·,·
Cc1cc(Cl)ccc1NC(=O)CSc1nnc(Cc2cccs2)n1Cc1ccco1,1.8,-19.4,-11.3,9.4,18.7,23.4*,37.6*,33.5*
CS(=O)(=O)c1ccc2nc(NC(=O)c3ccc(NS(=O)(=O)c4ccc(F)c(F)c4)cc3)sc2c1,1.8,6.5,-4.2,5.6,5.0,4.5,·,·
COc1cccc(/C=N/Nc2ccccc2C(=O)O)c1O,0.6,1.3,7.6,-7.3,0.8,-6.5,·,·
O=C(NC1CCCC1)C(c1ccc(F)cc1)N(Cc1ccccc1)C(=O)c1csnn1 (stereo not drawn),-3.9,-17.6,-37.0,0.3,15.1,22.6*,31.8*,21.8*
CCCCCc1ccc(-c2cn(Cc3ccc([N+](=O)[O-])cc3)nn2)cc1,·,-5.0,-20.5,·,18.5,33.4*,36.6*,57.3*
Cc1noc(/C=C/N(C)C)c1S(=O)(=O)N1CCCC(C(=O)N2CCCCC2)C1 (stereo not drawn),-0.9,-10.7,-31.6,-25.1,5.8,27.0*,-5.4,4.3
O=C(NCc1ccccc1)C1CCCN(S(=O)(=O)c2cccc3nsnc23)C1 (stereo not drawn),1.1,-29.6,-30.3,0.1,24.3,-9.3,·,·
Cc1ccc(CSc2nnc(-c3cccc(S(=O)(=O)N4CCOCC4)c3)n2CC(C)C)cc1,6.5,-10.5,-19.6,-0.1,7.6,35.1*,19.4,25.5*
O=C(Cc1ccccc1)Nc1cccc(-c2nnc(-c3ccco3)o2)c1,21.8,-24.4,-19.8,35.4,15.0,6.7,·,·
O=C(Cc1ccccc1)Nc1cccc(-c2nc3ncccc3o2)c1,14.8,-18.1,-15.7,24.2,15.9,-8.6,·,·
Cc1ccc(S(=O)(=O)Nc2ccc(Nc3nccn4c(-c5cccc(OC(F)(F)F)c5)cnc34)cc2)cc1,0.3,·,·,-10.2,·,·,·,·
O=C(/C=C/Nc1ccccc1Br)c1ccccn1,12.0,-12.2,-0.7,15.7,35.9,30.0*,4.7,21.1
